pIC50: −log10 of the molar value. Active and inactive are the calls of the source. No cut-off for these calls is given here.
Tests used:
[1] = test system: MDA-MB-231; assay: Antiproliferative activity against human MDA-MB-231 cells overexpressing STAT3 assessed as reduction in cell growth incubated for 48 hrs by CCK-8 assay; assay type: functional, cell-based; conditions: MDA-MB-231, 48 h
Method in brief: (§1)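 Cells seeded at 5000-7000/well and allowed to settle for 8 h at 37 °C, 5% CO2. Graded compound concentrations were then added in triplicate (DMSO <0.1%) for 48 h. Medium was replaced with 10% CCK-8 for 4 h (MDA-MB-231, MDA-MB-468) or 1 h (HepG2), and A450 was read. IC50 is mean ± SD of at least three independent experiments. HepG2 was grown in high-glucose DMEM with 10% FBS.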

[2] = test system: HepG2; assay: Antiproliferative activity against human HepG2 cells overexpressed STAT3 assessed as reduction in cell growth incubated for 48 hrs by CCK-8 assay; assay type: functional, cell-based; conditions: HepG2, 48 h; method in brief: as §1
[3] = test system: MDA-MB-231; assay: Effect on STAT3 expression in human MDA-MB-231 cells at 0.75 to 3 uM incubated for 24 hrs by Western blot analysis; assay type: functional, cell-based; conditions: dose 0.75-3 µM
Method in brief: (§2)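 MDA-MB-231 cells treated with a range of concentrations for 24 h. RIPA lysates with PMSF, 40 µg protein/lane, on 10% SDS-PAGE, then PVDF. Blocked in 5% milk/TBST for 2 h. Primary antibodies to STAT3, p-STAT3(Y705), STAT1, p-STAT1(Y701), c-Myc and Cyclin D1 overnight at 4 °C; GAPDH as loading control. HRP secondary for 1 h; ECL detection.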

[4] = biological target: Signal transducer and activator of transcription 3 (Homo sapiens, UniProt P40763); assay: Inhibition of STAT3 in human MDA-MB-231 cells assessed as reduction in Cyclin D1 expression incubated for 24 hrs by Western blot analysis; assay type: cell-based; conditions: dose 0.75-3 µM; method in brief: as §2
Signal transducer and activator of transcription 3, sequence (P40763 whole entry): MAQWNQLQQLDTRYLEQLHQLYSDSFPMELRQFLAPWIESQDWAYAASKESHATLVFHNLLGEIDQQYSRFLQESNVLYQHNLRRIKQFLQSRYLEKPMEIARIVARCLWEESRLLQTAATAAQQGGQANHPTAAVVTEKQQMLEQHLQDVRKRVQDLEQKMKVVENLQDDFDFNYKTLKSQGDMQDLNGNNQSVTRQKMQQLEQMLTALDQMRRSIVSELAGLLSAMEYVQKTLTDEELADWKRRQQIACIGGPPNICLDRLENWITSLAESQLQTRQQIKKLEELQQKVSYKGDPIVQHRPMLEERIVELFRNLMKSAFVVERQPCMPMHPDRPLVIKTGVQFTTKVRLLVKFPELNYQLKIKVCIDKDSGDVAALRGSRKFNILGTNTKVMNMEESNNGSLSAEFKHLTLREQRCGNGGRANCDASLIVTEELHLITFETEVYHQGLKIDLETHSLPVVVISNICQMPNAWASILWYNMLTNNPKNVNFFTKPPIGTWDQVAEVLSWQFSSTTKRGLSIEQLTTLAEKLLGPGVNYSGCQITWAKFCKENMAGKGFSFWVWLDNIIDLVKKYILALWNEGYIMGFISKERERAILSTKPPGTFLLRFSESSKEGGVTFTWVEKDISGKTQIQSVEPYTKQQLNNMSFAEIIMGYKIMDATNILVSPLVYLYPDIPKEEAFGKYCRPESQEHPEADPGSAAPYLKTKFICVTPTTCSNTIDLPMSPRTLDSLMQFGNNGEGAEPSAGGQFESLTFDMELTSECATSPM

[5] = biological target: T1, Signal transducer and activator of transcription 1-alpha/beta (Homo sapiens) (UniProt P42224); assay: Inhibition of STAT1 in human MDA-MB-231 cells assessed as reduction in STAT1 Y701 phosphorylation at 0.75 to 3 uM incubated for 24 hrs by Western blot analysis; assay type: cell-based; conditions: dose 0.75-3 µM; method in brief: as §2
T1 sequence (whole entry): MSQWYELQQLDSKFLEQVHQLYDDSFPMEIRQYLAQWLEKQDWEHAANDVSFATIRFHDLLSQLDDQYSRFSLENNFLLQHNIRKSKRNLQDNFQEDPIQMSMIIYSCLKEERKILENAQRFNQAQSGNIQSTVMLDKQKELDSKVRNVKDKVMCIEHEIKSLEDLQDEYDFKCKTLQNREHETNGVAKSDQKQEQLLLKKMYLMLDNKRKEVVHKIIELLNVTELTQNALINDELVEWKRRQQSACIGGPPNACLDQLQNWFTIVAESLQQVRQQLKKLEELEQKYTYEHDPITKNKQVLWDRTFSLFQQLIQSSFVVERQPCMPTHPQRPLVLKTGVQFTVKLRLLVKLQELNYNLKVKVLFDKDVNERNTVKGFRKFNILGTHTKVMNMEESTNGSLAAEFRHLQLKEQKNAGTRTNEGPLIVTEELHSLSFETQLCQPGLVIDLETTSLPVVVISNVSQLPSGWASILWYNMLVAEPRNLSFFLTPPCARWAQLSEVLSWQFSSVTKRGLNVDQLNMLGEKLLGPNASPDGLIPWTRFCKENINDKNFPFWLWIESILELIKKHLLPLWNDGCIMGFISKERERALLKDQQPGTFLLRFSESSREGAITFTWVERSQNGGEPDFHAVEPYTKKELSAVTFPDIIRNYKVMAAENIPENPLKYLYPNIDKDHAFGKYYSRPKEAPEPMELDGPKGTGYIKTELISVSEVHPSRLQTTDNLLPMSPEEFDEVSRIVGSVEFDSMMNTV

[6] = test system: MDA-MB-231; assay: Induction of apoptosis in human MDA-MB-231 cells incubated for 24 hrs by annexin V-FITC and PI staining based flow cytometry analysis; assay type: functional, cell-based; conditions: dose 1-4 µM
[7] = test system: MDA-MB-231; assay: Induction of apoptosis in human MDA-MB-231 cells assessed as viable cells at 1 uM incubated for 24 hrs by annexin V-FITC and PI staining based flow cytometry analysis (reference value: 93.37 %); assay type: functional; conditions: read-out: Activity
[8] = test system: MDA-MB-231; assay: Induction of apoptosis in human MDA-MB-231 cells assessed as late apoptotic cells at 1 uM incubated for 24 hrs by annexin V-FITC and PI staining based flow cytometry analysis (reference value: 3.72 %); assay type: functional
[9] = test system: MDA-MB-231; assay: Induction of apoptosis in human MDA-MB-231 cells assessed as late apoptotic cells at 2 uM incubated for 24 hrs by annexin V-FITC and PI staining based flow cytometry analysis (reference value: 3.72 %); assay type: functional
[10] = test system: MDA-MB-231; assay: Induction of apoptosis in human MDA-MB-231 cells assessed as necrotic cells at 2 uM incubated for 24 hrs by annexin V-FITC and PI staining based flow cytometry analysis (reference value: 0.23 %); assay type: functional
[11] = test system: MDA-MB-231; assay: Induction of apoptosis in human MDA-MB-231 cells assessed as viable cells at 4 uM incubated for 24 hrs by annexin V-FITC and PI staining based flow cytometry analysis (reference value: 93.37 %); assay type: functional; conditions: read-out: Activity
[12] = test system: MDA-MB-231; assay: Induction of apoptosis in human MDA-MB-231 cells assessed as late apoptotic cells at 4 uM incubated for 24 hrs by annexin V-FITC and PI staining based flow cytometry analysis (reference value: 3.72 %); assay type: functional
[13] = test system: MDA-MB-231; assay: Induction of cell cycle arrest in human MDA-MB-231 cells assessed as increase in S phase accumulation incubated for 24 hrs by PI staining based flow cytometry analysis; assay type: functional; conditions: dose 1-4 µM
[14] = test system: MDA-MB-231; assay: Induction of cell cycle arrest in human MDA-MB-231 cells assessed as G0/G1 phase accumulation at 1 uM incubated for 24 hrs by PI staining based flow cytometry analysis (reference value: 57.99 %); assay type: functional
[15] = test system: MDA-MB-231; assay: Induction of cell cycle arrest in human MDA-MB-231 cells assessed as G0/G1 phase accumulation at 2 uM incubated for 24 hrs by PI staining based flow cytometry analysis (reference value: 57.99 %); assay type: functional
[16] = test system: MDA-MB-231; assay: Induction of cell cycle arrest in human MDA-MB-231 cells assessed as S phase accumulation at 2 uM incubated for 24 hrs by PI staining based flow cytometry analysis (reference value: 26.21 %); assay type: functional
[17] = test system: MDA-MB-231; assay: Antitumor activity against human MDA-MB-231 cells xenografted in BALB/c mouse assessed as reduction in tumor growth at 10 mg/kg, ip administered once daily for 21 days and measured on day 21 relative to control; assay type: functional; conditions: MDA-MB-231, ip, 504 h, time 21 day, read-out: TGI
Method in brief: (§3)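 Female BALB/c nude mice, 5 weeks old (16–18 g), were given 5×10^6 MDA-MB-231 cells subcutaneously. At ~50 mm³, mice were randomized to three groups (n=6): vehicle, 5 or 10 mg/kg i.p. daily for 21 days. Tumor volume (length×width²/2) was measured every 3 days and body weight recorded. Tumors were excised and weighed at the end. TGI derived versus control; mean ± SEM.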

[18] = test system: MDA-MB-231; assay: Antitumor activity against human MDA-MB-231 cells xenografted in BALB/c mouse assessed reduction in tumor weight at 5 mg/kg, ip administered once daily for 21 days and measured on day 21 relative to control; assay type: functional; conditions: MDA-MB-231, ip, 504 h, time 21 day; method in brief: as §3

- pIC50 [1]: 6.17
- pIC50 [2]: 5.91
- inhibition [4]: Dose-dependent effect
- inhibition [5]: inactive
Compound: COc1ccc(NC2=CC(=O)c3cc(C(C)=O)oc3C2=O)cc1
- Activity [3]: inactive
- Activity [6]: Dose-dependent effect
- viability at 1 µM [7]: 87.9%
- Activity [8]: 6.51%
- Activity [9]: 12.69%
- Activity [10]: 0.38%
- viability at 4 µM [11]: 67%
- Activity [12]: 22.03%
- Activity [13]: Dose-dependent effect
- Activity [14]: 49.42%
- Activity [15]: 40.49%
- Activity [16]: 46.21%
- inhibition in vivo at 10 mg/kg/day [17]: 54.6%
- inhibition in vivo at 5 mg/kg/day [18]: 26%

— ChEMBL document CHEMBL4765360, “Design, synthesis and biological evaluation of novel potent STAT3 inhibitors based on BBI608 for cancer therapy” (Eur J Med Chem, 2020)
